The values that follow come from PMC12977181 (Journal of natural products, 2025).

Series [1] has as its system mice with neuropathic pain. Conditions: through σ2R/TMEM97; cited from earlier work.
For series [2], the system named is p-eIF2α. In words: Immunocytochemistry of p-eIF2α in primary mouse DRGs. In kind it is cell-based. Conditions: approximately 16 h, vs vehicle (0.01% DMSO). In outline:
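Primary mouse DRG neurons were cultured overnight in Neurobasal A, then exposed for ~16 h to test compounds (30–1000 nM) or 0.01% DMSO. Cells were formalin-fixed, blocked in 10% goat serum with 0.1% Triton X-100, and immunostained for p-eIF2α (Alexa 555) and peripherin (Alexa 488) with DAPI. p-eIF2α was quantified as mean gray intensity in peripherin-positive neurons. One-way ANOVA with Tukey's test; mean ± SEM.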

For series [3], the system named is primary mouse DRG neurons. In words: Functional calcium imaging in primary mouse DRG neurons. In kind it is cell-based. Conditions: 10 μM Ver E. An outline of the steps: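 DRGs from an 18-week-old male Nestin-Cre × Cre-dependent GCaMP6f mouse were digested with papain (15 IU/mL) plus collagenase (2.25 mg/mL) at 37 °C for 20 min and plated at 450,000–500,000 cells/mL in Neurobasal A. Imaging ran 24 h later with FITC optics. Maximum fluorescence was taken during direct 10 μM exposure and during SOCE, against 0.1% DMSO vehicle. Unpaired two-tailed t tests; SEM; n = cells.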

In series [4] the test system is hiPSC-derived nociceptors. In words: Multiwell microelectrode array. In kind it is cell-based, human.
Series [5] concerns HEK293 cells. The series is described as follows: Cytotoxicity in HEK293 cells, resazurin reduction assay. In kind it is cell-based. Conditions: 24 h; for cell death at 30 μM: resazurin (Figure 7A); for LD50: 0.03-30 μM, logarithmic nonlinear regression curve (Figure 7B).
In series [6] the test system is HEK293 cells. Conditions: cited from earlier work.
The subject of series [7] is breast cancer cell lines. Conditions: cited from earlier work.

Entries after “also recorded” stand apart in the source; their conditions may differ. Where two headings read alike, the source gives them in different places.

Take `OCCCN1CCC2CC1c1cc(-c3ccc(C(F)(F)F)cc3)ccc12` (stereo not shown) [FEM-1689, reference compound]: in series [1], the “analgesic effect, in words” value is “drives analgesic responses”. In series [2] (FEM-1689 30 nM), the “p-eIF2α expression (mean gray intensity), in words” value is “marked reduction”.

Consider `C#CCCC[C@H]1OC(=O)[C@H](C(C)C)N(C)C(=O)[C@@H]2CCCN2C(=O)[C@H]([C@@H](C)CC)OC(=O)[C@H]([C@@H](C)CC)N(C)C(=O)[C@H]([C@@H](C)CC)NC(=O)[C@H]1C` [Ver E, veraguamide E], for which the “Maximum fluorescence during the SOCE response (mean)” value in series [3] (0.1% DMSO, max ΔF/F0, after reintroduction of extracellular Ca2+, vehicle mean = 2.126, no significant difference) is 1.929. Further, the “DRG excitability during coapplication with thapsigargin, in words” value in series [3] (compared to thapsigargin alone, P < 0.01) is “significantly increased DRG excitability”. For the same compound, the “SOCE response, in words” value in series [3] (upon reintroduction of extracellular Ca2+) is recorded as “no significant change”. The “p-eIF2α levels (mean gray intensity), in words” value in series [2] (Ver E 100 nM) and in series [2] (Ver E 1000 nM) was “No observable differences” each time. For the same compound, the “neuronal activity at 24 h, in words” value in series [4] (30 μM, 37 °C, 24-h time point) is “returning to baseline”. The “effect on activity at 42 °C (heat ramp 37 to 42 °C), in words” value in series [4] (42 °C, Ver E vs vehicle (DMSO)) was “no significant effect; also recorded: nonsignificant decrease”. Besides, the “cytotoxicity, in words” value in series [5] (0.03 μM to 30 μM, resazurin) is “no evidence of cytotoxicity”. In addition, in series [5], the “cell death at 30 μM” value was “no cytotoxicity”. In addition, the LD50 entry in series [5] (resazurin) was “no detectable LD50”.

Turning to `C[C@@H]1CC[C@@]2(OC1)O[C@H]1[C@@H](O)[C@H]3[C@@H]4CC[C@H]5C[C@@H](O[C@@H]6O[C@H](CO)[C@H](O[C@@H]7O[C@H](CO)[C@@H](O)[C@H](O[C@@H]8OC[C@@H](O)[C@H](O)[C@H]8O)[C@H]7O[C@@H]7O[C@H](CO)[C@H](O)[C@H](O[C@@H]8O[C@H](CO)[C@@H](O)[C@H](O)[C@H]8O)[C@H]7O)[C@H](O)[C@H]6O)[C@H](O)C[C@]5(C)[C@H]4CC[C@]3(C)[C@H]1[C@@H]2C` [digitonin, reference compound], the “cell death at 30 μM” value in series [5] turned out to be 100%. Besides, in series [5] (resazurin), the LD50 was 9.68 µM.

Regarding veraguamide C, the “cytotoxicity, in words” value in series [6] is reported as “nontoxic”; in series [7], “mild cytotoxicity”.
